According to ChEMBL document CHEMBL4325887, “Lipophilic Permeability Efficiency Reconciles the Opposing Roles of Lipophilicity in Membrane Permeability and Aqueous Solubility” (J Med Chem, 2018):
≈ marks a conversion by molar mass, not a printed value. Where a SMILES comes first, the peptide text is derived from it. [ ]: non-standard residue; d: D form. NMeY = CN[C@@H](Cc1ccc(O)cc1)C(=O)O; NMeF = CN[C@@H](Cc1ccccc1)C(=O)O; dNMeF = CN[C@H](Cc1ccccc1)C(=O)O; NMeA = CN[C@@H](C)C(=O)O; dNMeA = CN[C@H](C)C(=O)O; Sar = CNCC(=O)O

What was measured:
[1] = Thermodynamic aqueous solubility of compound in pH 7.4 PBS by UPLC-MS analysis; type: physicochemical; settings: PBS pH 7.4, pH 7.4; read-out: Therm_solubility
[2] = Apparent permeability in low-efflux MDCK2 cells at 2 uM by lucifer yellow dye-based UPLC-MS analysis; type: ADME, cell-based, Canis lupus familiaris, MDCK-II; settings: dog, MDCK
[3] = 1,9-decadiene/aqueous buffer solution partition coefficient, log D of the compound in PBS at pH 7.4 by shake flask method; type: physicochemical
[4] = Apparent permeability in human Caco2 cells; type: ADME, cell-based; settings: Caco-2
Outline: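 Apical-to-basolateral permeation (Papp, ×10-6 cm/s) was measured in quadruplicate. Compound was quantified by selected-mass UPLC-MS.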

[5] = Apparent permeability of compound in pH 7.4 PBS after 16 hrs by PAMPA assay; type: ADME

| SMILES | solubility thermodynamic [1] [µM] | Papp at 2 µM [2] [×10⁻⁶ cm/s] | logD hydrocarbon water [3] | Papp [4] [×10⁻⁶ cm/s] | Papp at 16 h [5] [×10⁻⁶ cm/s] |
| --- | --- | --- | --- | --- | --- |
| C/C=C/C[C@@H](C)[C@@H](O)[C@H]1C(=O)N[C@@H](C(C)C)C(=O)N(C)CC(=O)N(C)[C@@H](CC(C)C)C(=O)N[C@@H](C(C)C)C(=O)N(C)[C@@H](CC(C)C)C(=O)N[C@@H](C)C(=O)N[C@H](C)C(=O)N(C)[C@@H](CC(C)C)C(=O)N(C)[C@@H](CC(C)C)C(=O)N(C)[C@@H](C(C)C)C(=O)N1C | 0.12 (≈ 0.146 µg/mL) | 0.7 | 3.86 | – | – |
| CC[C@@H]1NC(=O)[C@H](CC(C)C)N(C)C(=O)[C@H](C(C)C)N(C)C(=O)[C@H](CC(C)C)N(C)C(=O)[C@H](CC(C)C)N(C)C(=O)[C@@H](C)NC(=O)[C@H](C)NC(=O)[C@H](CC(C)C)N(C)C(=O)[C@H](C(C)C)NC(=O)[C@H](CC(C)C)N(C)C(=O)CN(C)C1=O | 22 (≈ 25.2 µg/mL) | 1.8 | 3.94 | – | – |
| CC[C@H]1OC(=O)[C@H](C)[C@@H](O[C@H]2C[C@@](C)(OC)[C@@H](O)[C@H](C)O2)[C@H](C)[C@@H](O[C@@H]2O[C@H](C)C[C@H](N(C)C)[C@H]2O)[C@](C)(O)C[C@@H](C)C(=O)[C@H](C)[C@@H](O)[C@]1(C)O [ERYTHROMYCIN] | – | – | -3.9 | 1 to 3 | – |
| CC[C@H]1OC(=O)[C@H](C)[C@@H](O[C@H]2C[C@@](C)(OC)[C@@H](O)[C@H](C)O2)[C@H](C)[C@@H](O[C@@H]2O[C@H](C)C[C@H](N(C)C)[C@H]2O)[C@](C)(O)C[C@@H](C)CN(C)[C@H](C)[C@@H](O)[C@]1(C)O [AZITHROMYCIN] | – | – | – | 1 to 3 | – |
| CC(C)C[C@@H]1NC(=O)[C@H](C)NC(=O)[C@H](Cc2ccc(O)cc2)N(C)C(=O)[C@H](Cc2ccccc2)NC(=O)CN(C)C(=O)[C@@H]2CCCN2C(=O)[C@@H](Cc2ccccc2)N(C)C1=O (cyclo(AL[dNMeF]P[Sar]F[NMeY])) | 10 (≈ 8.38 µg/mL) | – | -2.44 | – | 0.2 |
| C/C=C/C[C@@H](C)[C@@H](O)[C@H]1C(=O)N[C@@H](C)C(=O)N(C)CC(=O)N(C)[C@@H](CC(C)C)C(=O)N[C@@H](C(C)C)C(=O)N(C)[C@@H](CC(C)C)C(=O)N[C@@H](C)C(=O)N[C@H](C)C(=O)N(C)[C@@H](CC(C)C)C(=O)N(C)[C@@H](CC(C)C)C(=O)N(C)[C@@H](C(C)C)C(=O)N1C | 27 (≈ 32.1 µg/mL) | 1.4 | 3.18 | – | – |
| CC[C@H](C)[C@@H]1NC(=O)[C@H](Cc2ccc(O)cc2)N(C)C(=O)[C@H](Cc2ccccc2)NC(=O)CN(C)C(=O)[C@H](C)N(C)C(=O)[C@@H](Cc2ccccc2)N(C)C(=O)[C@H](CC(C)C)NC1=O (cyclo(F[NMeY]IL[dNMeF][NMeA][Sar])) | 37 (≈ 32.1 µg/mL) | – | 0.92 | – | 7.8 |
| C/C=C/C[C@@H](C)[C@@H](OC(C)=O)[C@H]1C(=O)N[C@@H](CC)C(=O)N(C)CC(=O)N(C)[C@@H](CC(C)C)C(=O)N[C@@H](C(C)C)C(=O)N(C)[C@@H](CC(C)C)C(=O)N[C@@H](C)C(=O)N[C@H](C)C(=O)N(C)[C@@H](CC(C)C)C(=O)N(C)[C@@H](CC(C)C)C(=O)N(C)[C@@H](C(C)C)C(=O)N1C | 0.005 (≈ 0.00622 µg/mL) | – | 4.14 | – | – |
| CC[C@H](C)[C@@H]1NC(=O)[C@H](Cc2ccc(O)cc2)N(C)C(=O)[C@H](Cc2ccccc2)NC(=O)CN(C)C(=O)[C@@H]2CCCN2C(=O)[C@@H](Cc2ccccc2)N(C)C(=O)[C@H](CC(C)C)NC1=O [CORDYHEPTAPEPTIDE A] (cyclo(F[NMeY]IL[dNMeF]P[Sar])) | 0.45 (≈ 0.396 µg/mL) | – | -0.13 | – | – |
| C/C=C/C[C@@H](C)[C@H]1OC(=O)[C@H](C(C)C)N(C)C(=O)[C@H](CC(C)C)N(C)C(=O)[C@H](CC(C)C)N(C)C(=O)[C@@H](C)NC(=O)[C@H](C)NC(=O)[C@H](CC(C)C)N(C)C(=O)[C@H](C(C)C)NC(=O)[C@H](CC(C)C)N(C)C(=O)CN(C)C(=O)[C@H](CC)NC(=O)[C@H]1NC | 2.2 (≈ 2.65 µg/mL) | – | 2.61 | – | – |
| CC[C@@H]1NC(=O)[C@H](CC(C)C)N(C)C(=O)[C@H](CC)N(C)C(=O)[C@H](CC(C)C)N(C)C(=O)[C@H](CC(C)C)N(C)C(=O)[C@@H](C)NC(=O)[C@H](C)NC(=O)[C@H](CC(C)C)N(C)C(=O)[C@H](C(C)C)NC(=O)[C@H](CC(C)C)N(C)C(=O)CN(C)C1=O | 10 (≈ 11.3 µg/mL) | 2.7 | 3.64 | – | – |
| CC(C)C[C@@H]1NC(=O)[C@H](C(C)C)NC(=O)[C@H](Cc2ccc(O)cc2)N(C)C(=O)[C@H](Cc2ccccc2)NC(=O)CN(C)C(=O)[C@@H]2CCCN2C(=O)[C@@H](Cc2ccccc2)N(C)C1=O [Cordyheptapeptide C] | 2.7 (≈ 2.34 µg/mL) | – | -0.43 | – | 1.9 |
| CC[C@H](C)[C@@H]1NC(=O)[C@H](Cc2ccc(O)cc2)N(C)C(=O)[C@H](Cc2ccccc2)NC(=O)CN(C)C(=O)[C@@H]2CCCN2C(=O)[C@@H](Cc2ccccc2)N(C)C(=O)[C@H](C)NC1=O (cyclo(A[dNMeF]P[Sar]F[NMeY]I)) | 9 (≈ 7.54 µg/mL) | – | -1.52 | – | – |
| CC[C@H]1OC(=O)[C@H](C)[C@@H](O[C@H]2C[C@@](C)(OC)[C@@H](O)[C@H](C)O2)[C@H](C)[C@@H](O[C@@H]2O[C@H](C)C[C@H](N(C)C)[C@H]2O)[C@](C)(O)C[C@@H](C)/C(=N/OCOCCOC)[C@H](C)[C@@H](O)[C@]1(C)O | – | – | – | > 10 | – |
| C/C=C/C[C@@H](C)[C@@H](O)[C@H]1C(=O)N[C@@H]([C@@H](C)O)C(=O)N(C)CC(=O)N(C)[C@@H](CC(C)C)C(=O)N[C@@H](C(C)C)C(=O)N(C)[C@@H](CC(C)C)C(=O)N[C@@H](C)C(=O)N[C@H](C)C(=O)N(C)[C@@H](CC(C)C)C(=O)N(C)[C@@H](CC(C)C)C(=O)N(C)[C@@H](C(C)C)C(=O)N1C | 33 (≈ 40.2 µg/mL) | 0.5 | 2.43 | – | – |
| CC[C@H](C)[C@@H]1NC(=O)[C@H](C)N(C)C(=O)[C@H](Cc2ccccc2)NC(=O)CN(C)C(=O)[C@@H]2CCCN2C(=O)[C@@H](Cc2ccccc2)N(C)C(=O)[C@H](CC(C)C)NC1=O (cyclo(F[NMeA]IL[dNMeF]P[Sar])) | 16 (≈ 12.6 µg/mL) | – | 0.71 | – | 5.9 |
| CC[C@H](C)[C@@H]1NC(=O)[C@H](Cc2ccccc2)N(C)C(=O)[C@H](Cc2ccccc2)NC(=O)CN(C)C(=O)[C@@H]2CCCN2C(=O)[C@@H](Cc2ccccc2)N(C)C(=O)[C@H](CC(C)C)NC1=O (cyclo(F[NMeF]IL[dNMeF]P[Sar])) | 2.3 (≈ 1.99 µg/mL) | – | 2.13 | – | 2.3 |
| CC[C@H](C)[C@@H]1NC(=O)[C@H](Cc2ccc(O)cc2)N(C)C(=O)[C@H](Cc2ccccc2)NC(=O)CN(C)C(=O)[C@@H]2CCCN2C(=O)[C@@H](C)N(C)C(=O)[C@H](CC(C)C)NC1=O (cyclo(F[NMeY]IL[dNMeA]P[Sar])) | – | – | -1.71 | – | 1.3 |
| CC[C@H](C)[C@@H]1NC(=O)[C@H](Cc2ccc(O)cc2)N(C)C(=O)[C@H](C)NC(=O)CN(C)C(=O)[C@@H]2CCCN2C(=O)[C@@H](Cc2ccccc2)N(C)C(=O)[C@H](CC(C)C)NC1=O (cyclo(A[NMeY]IL[dNMeF]P[Sar])) | 17 (≈ 13.7 µg/mL) | – | -1.78 | – | – |
| CC[C@H]1OC(=O)[C@H](C)[C@@H](O[C@H]2C[C@@](C)(OC)[C@@H](O)[C@H](C)O2)[C@H](C)[C@@H](O[C@@H]2O[C@H](C)C[C@H](N(C)C)[C@H]2O)[C@](C)(OC)C[C@@H](C)C(=O)[C@H](C)[C@@H](O)[C@]1(C)O [CLARITHROMYCIN] | – | – | – | > 10 | – |
